Hits are enriched below; roughly 3.7% of the tested compounds scored in any of these assays.
MPTP inh: mitochondrial permeability transition pore inhibitors, primary screen, biochemical, isolated mouse mitochondria, absorbance. Ca2+ swelling absorbance, 30 min. inhibition, % at 10 µM. actives 1.4% (n = 360,000). AID 602449, 2012;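 active = inhibition of 50% or more, scaled per plate between neutral and stimulator controls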;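 also: 0% = DMSO wells given calcium and 100% = 1 mM EGTA wells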
aDG glyco act: activators of alpha-DG glycosylation, primary screen, uHTS, Pro5-aDG cells, AlphaScreen | activation, % at 10 µM | actives 0.22% (n = 360,000) | alpha-DG glycosylation AlphaScreen (IIH6); 0% Pro5, 100% B10-LARGE cell signal;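 active = activation of at least 8% versus controls, or a plate z-score of at least 8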;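 also: Pro5 are CHO cells carrying HIG-tagged alpha-DG that lacks glycosylation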
procasp3 activ: activators of human procaspase-3 D3A mutant, primary screen, biochemical, absorbance, PC-3 D3A mutant, single concentration | Caspase-3 (Homo sapiens), P42574 | recombinant procaspase-3 D3A, Ac-DEVD-pNA absorbance 405 nm | activation, % at 8.5 µM | actives 0.11% (n = 330,000);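 active = activation above the mean of all tested compounds plus 3 SD, cut at about 21% in these data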;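 also: 0% = DMSO alone and 100% = DMSO wells spiked with extra 5 µM PC-3 D3A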
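Assay system: Autoprocessing-dead procaspase-3 D3A mutant enzyme; also added: Ac-DEVD-pNA; doses: one concentration, 8.5 µM nominal, 0.8% DMSO; times: 1 h compound preincubation, 2 h substrate hydrolysis at 25 °C; technique: 405 nm absorbance of p-nitroaniline, reads at 0 and 120 min; measure: % activation between DMSO and enzyme-spiked controls; repeats: single replicate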
procasp7 counter: procaspase-7 activators, primary screen, counter-screen for procaspase-3 activator project, biochemical, absorbance, HTS, human | recombinant procaspase-7, Ac-DEVD-pNA absorbance 405 nm; D23A/D198A/D206A triple mutant, cannot self-cleave; scale: DMSO 0, 5 µM enzyme 100 | AID 463210, 2010 | activation, % at 8.5 µM | actives 0.093% (n = 330,000);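 active = percent activation above the screen-wide mean plus 3 SD, cut at about 25% in these data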
Target sequence (P55210 whole entry D23A/D198A/D206A): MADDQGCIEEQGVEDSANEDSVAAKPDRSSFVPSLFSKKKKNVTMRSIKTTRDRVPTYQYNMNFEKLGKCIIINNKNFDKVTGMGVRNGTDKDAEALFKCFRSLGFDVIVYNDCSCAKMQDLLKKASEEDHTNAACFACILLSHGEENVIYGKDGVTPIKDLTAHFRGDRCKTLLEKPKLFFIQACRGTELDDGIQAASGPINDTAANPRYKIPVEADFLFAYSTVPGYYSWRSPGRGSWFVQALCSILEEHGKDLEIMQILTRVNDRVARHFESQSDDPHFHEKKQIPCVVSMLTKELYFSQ
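signal = Epi-absorbance of released pNA at 405 nm, two timepoints | assay system = Uncleavable procaspase-7 mutant enzyme | reagent = Ac-DEVD-pNA substrate, 400 µM as added | times = 1 h enzyme–compound preincubation and 2 h substrate reaction, both 25 °C | benchmarks = low DMSO alone, high DMSO plus 5 µM PC-7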
NR3A LBD binder: binders of NR3A ligand-binding domain, primary screen, biophysical, differential scanning fluorimetry, uHTS. Glutamate receptor ionotropic, NMDA 3A (GRIN3A) ligand-binding domain. NR3A LBD differential scanning fluorimetry, Tm shift; 0% = protein alone, 100% = glycine-bound protein. Tm shift relative to glycine control, % at 25 µM. actives 2.5% (n = 340,000). AID 1259313, 2017;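 active = melting temperature shift of at least 10% of the positive control shift, at one fixed dose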
Numbers without * were called inactive; . = not tested or not shown.

SMILES	MPTP inh	aDG glyco act	procasp3 activ	procasp7 counter	NR3A LBD binder
O=C(O)c1cscc1-c1cccc2ccccc12	-2	0	.	.	.
CCCc1c(C(=O)N/N=C/C(C)=C/c2ccco2)nnn1-c1nonc1N	-1	-1	1	-4	16*
O=C(Cn1c(=O)oc2ccccc21)Nc1nc(-c2ccc(Br)cc2)cs1	17	0	-5	22	15*
Cc1ccc(N(CC(=O)NC(C)(C)C)C(=O)CCC(=O)Nc2ccccn2)cc1	0	0	.	.	.
COC(=O)c1cc2c([nH]c1=O)CCCC2=O	0	0	.	.	3
OCc1nc2ccccc2n1CCCc1ccccc1	-2	0	.	.	.
O=c1c2c(ncn2C2CCCC2)n(Cc2ccccc2)c(=O)n1CCOc1ccccc1	6	0	9	12	15*
Cc1cccc(N2C(S)=C(C#N)C(=O)NC23CCCCC3)c1	0	0	2	-4	16*
COc1cc(/C=N/NC(=O)Cn2nc([N+](=O)[O-])cc2C)cc(Br)c1OCc1ccccc1	3	2	1	6	9
N#C/C(=C\c1ccccc1[N+](=O)[O-])c1nc(C2CC2)cs1	0	0	-8	-6	16*
COc1ccc2oc(C(=O)OCC(=O)N(C)C3CCCCC3)c(C)c2c1	-1	0	-1	5	1
O=C(COc1ccc(Br)cc1)NNC(=O)Cc1ccc(S(=O)(=O)N2CCOCC2)s1	0	0	.	.	-1
C#CCOCCOCCOCCNc1nc(N2CCN(C(=O)[C@H](CCCCN)n3cc([C@@H](N)C(C)CC)nn3)CC2)nc(N2CCN(C(=O)[C@H](CCCCN)n3cc([C@@H](N)CO)nn3)CC2)n1 (some centres not stated)	.	.	0	0	.
CCNC(=O)C1(C)CCCN(Cc2cc(-c3ccccc3)n(C)n2)C1 (configuration not stated)	-1	0	.	.	.
O=C(Nc1nc2ccccc2s1)C1CC(=O)N(c2ccc(Br)cc2)C1 (configuration not stated)	21	0	-3	3	16*
CC(C)(C)NC[C@@H](O)COc1cccc2c1CCCC2=O	-1	0	0	4	1
NC(=O)COC(=O)CC(NC(N)=O)c1ccc(Cl)cc1 (configuration not stated)	1	0	4	5	13*
COc1ccccc1COC(=O)c1cccc(S(=O)(=O)N2CCCC2)c1	0	0	.	.	0
COc1cc(/C=C/C(O)=C/C(=O)/C=C/c2ccc(O)cc2)ccc1O	28	0	9	13	23*
CC1(C(=O)NCc2ccccc2)CN(S(C)(=O)=O)CC(=O)N1Cc1cccc(C(F)(F)F)c1 (configuration not stated)	-1	1	.	.	.
CCOC(=O)c1c(C)[nH]c(C(=O)OCC(=O)Nc2sccc2C(N)=O)c1C	-1	1	-3	-13	29*
CCCN(CCC)Cc1c(C(=O)N/N=C/c2ccco2)nnn1-c1nonc1N	-1	0	-7	8	-2
COc1cc(Br)cc(/C=N/NC(=O)Cc2ccccc2)c1O	6	1	8	6	2
CCOC(=O)c1c(NC(=S)Nc2ccccc2)sc2c1CC(C)(C)SC2	29	-1	-11	-16	13*
